Bioassay records: PubChem BioAssay, several laboratories
Calb FLC = C. albicans growth modulation with fluconazole | C. albicans CaCi-2 (fluconazole-resistant clinical isolate) + fluconazole, Alamar Blue growth, 48 h | growth inhibition, % (test concentration not listed) | actives 0.57% (n = 300,000) | AID 1979;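 active = growth inhibition above about 58% in most replicates, limit read from the data, passing the limit was not always enough; inconclusive = exactly half the replicates above a set limit; inactive = most replicates below a set limit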;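 also: all wells also contain fluconazole at 8 µg/ml as a sub-toxic cotreatment; 0% = median of DMSO wells and 100% = median of geldanamycin control wells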
Mdm2 MdmX PPI = disrupts the human Mdm2-MdmX interaction; O15151+Q00987; SaOS-2 split-luciferase Mdm2/MdmX complementation, luminescence; inhibition, % at 8 µM; actives 3% (n = 330,000);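 active = inhibition of at least 50% at 8 µM in the primary screen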
Target sequence (O15151 whole entry, looked up): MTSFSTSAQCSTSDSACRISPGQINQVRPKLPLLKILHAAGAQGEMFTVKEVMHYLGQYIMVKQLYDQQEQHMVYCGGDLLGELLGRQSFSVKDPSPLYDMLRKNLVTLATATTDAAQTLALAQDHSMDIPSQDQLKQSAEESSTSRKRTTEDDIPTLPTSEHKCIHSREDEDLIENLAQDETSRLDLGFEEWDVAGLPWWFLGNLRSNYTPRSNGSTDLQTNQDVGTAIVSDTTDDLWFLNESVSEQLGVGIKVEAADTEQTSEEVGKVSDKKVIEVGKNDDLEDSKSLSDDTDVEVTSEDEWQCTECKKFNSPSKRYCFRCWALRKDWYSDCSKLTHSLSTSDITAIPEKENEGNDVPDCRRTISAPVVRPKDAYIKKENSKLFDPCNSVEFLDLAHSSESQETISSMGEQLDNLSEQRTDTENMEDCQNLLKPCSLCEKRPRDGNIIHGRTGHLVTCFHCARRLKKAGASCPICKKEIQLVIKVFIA
Target sequence (Q00987 whole entry, looked up): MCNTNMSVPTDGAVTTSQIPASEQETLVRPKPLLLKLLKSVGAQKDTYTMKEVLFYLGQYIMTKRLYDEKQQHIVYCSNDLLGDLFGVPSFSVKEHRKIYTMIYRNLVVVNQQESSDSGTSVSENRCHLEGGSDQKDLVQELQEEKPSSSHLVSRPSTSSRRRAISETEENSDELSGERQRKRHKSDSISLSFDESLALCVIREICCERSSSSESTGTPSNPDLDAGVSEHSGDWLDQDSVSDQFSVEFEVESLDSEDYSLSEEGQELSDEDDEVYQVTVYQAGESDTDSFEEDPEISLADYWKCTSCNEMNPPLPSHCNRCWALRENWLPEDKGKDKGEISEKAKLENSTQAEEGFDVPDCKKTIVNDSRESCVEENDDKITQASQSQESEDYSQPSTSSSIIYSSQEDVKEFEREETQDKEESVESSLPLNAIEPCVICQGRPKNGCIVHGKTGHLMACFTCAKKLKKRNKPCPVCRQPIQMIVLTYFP
T cruzi inh = blocks replication of Trypanosoma cruzi. inhibition, % (concentration not given with the values). actives 1.4% (n = 300,000). T. cruzi beta-gal in NIH3T3, luminescence, 90 h;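 active = mean inhibition across valid replicates above about 55%, limit read from the data; inconclusive = mean below that limit but half or more replicates reach it; inactive = mean below it, under half of replicates reach it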;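 also: signal also drops with host cell toxicity which is not excluded here; 0% = plate median of DMSO wells and 100% = zero luminescence signal; higher percent means less beta-gal luminescence so fewer parasites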
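Test system: β-gal T. cruzi (Tulahuen C4) inside NIH/3T3 cells / Quantity: 5,000 cells/well / Measured by: luminescence from GalScreen with 0.05% NP40, read after 60 min / Medium: DMEM plus 2% FBS / Measure: parasite load inhibition, % / Reagent: Tulahuen C4 trypomastigotes, 5000/well / Schedule: co-culture of at least 90 h after 3 h attachment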
SKKanGAS inh = blocks kanamycin growth of S. pyogenes SKKanGAS strain; inhibition, % at 7.5 µM; actives 1.3% (n = 300,000); BacTiter-Glo, 6 h;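 active = mean replicate score, as percent of positive control median, at least 50; inconclusive = mean below 50 but one replicate at or above 50; inactive = mean and every replicate below 50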;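 also: strain carries kanamycin resistance gene driven by streptokinase promoter and grows in 40 µg/ml kanamycin; loss of luminescence reflects streptokinase promoter inhibition or plain growth inhibition; 0% = median of DMSO wells and 100% = positive control at its reference dose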
Beta apoptosis = blocks beta cell apoptosis. INS-1E cytokine-induced death, ATP luminescence, 48 h; percent of positive-control rescue, neutral wells zero. protection from apoptosis, % (concentration not given with the values). actives 0.8% (n = 300,000);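 active = Every replicate reaches about 75%, or at least half do and their mean reaches it too, limit read from the data; inconclusive = At least half of replicates reach the limit but their mean does not; inactive = Under half of replicates reach the limit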;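 also: 0% = cytokine-treated negative control wells and 100% = positive control rescue; higher means more ATP so stronger rescue from cytokine killing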
CSC inhib = cancer stem cell inhibition; cancer stem cell-like cells viability, luminescence; inhibition, % at 7.5 µM; actives 1.1% (n = 300,000); in the data active = inhibition above about 75%; inconclusive = no clear call, values can overlap the other calls; tested in HMLE shEcad cells
Mdm2 MdmX conf = human Mdm2/MdmX binding inhibition, confirmed | actives 55% (n = 10,000) | inhibition, % at 8 µM | AID 489028 | shares compounds with Mdm2 MdmX PPI | luminescent assay; in the data active = inhibition above about 40%
FLuc counter = full-length luciferase inhibition in Mdm2/MdmX counter-screen | shares compounds with Mdm2 MdmX PPI | SaOS-2 full-length luciferase counterscreen, luminescence | inhibition, % at 8 µM | actives 77% (n = 6,200) | AID 504607;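 active = mean inhibition at 8 µM reaching about 37%, which flags the compound as non-specific, limit read from the data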;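 also: p53-null SaOS-2 cells with luciferase driven by a doxycycline-inducible promoter; compound on cells about two nights before reading with doxycycline added after day one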
The depositor's hits bear a star; ? = inconclusive; nt = no result given. In the library only some 5.7% were active in any assay of this set; here they are far more common.

SMILES	Calb FLC	Mdm2 MdmX PPI	T cruzi inh	SKKanGAS inh	Beta apoptosis	CSC inhib	Mdm2 MdmX conf	FLuc counter
COc1ccc(NC(=O)c2ccc(NC(=O)c3cccs3)cc2)cc1	5.1	66.8*	-1.7	-7.3	19.4	19.4	26.3	nt
CC(=O)NC(c1ccco1)c1ccc2cccnc2c1O (stereo not drawn)	-6.3	71.7*	45.1	40.3	90.2*	-1.0	54.5*	27.7
CCc1noc(C)c1C(=O)Nc1nc(-c2ccccc2)c(C(C)=O)s1	nt	-3.2	nt	nt	6.0	-1.2	nt	nt
CC(=O)Nc1ccc(NC(=O)Nc2cccc(Cl)c2)cc1	11.3	1.5	-0.9	-7.4	-8.1	6.6	nt	nt
CN(C)/C=N/NC(=O)C1Cc2c(ccc3ccccc23)O1 (stereo not drawn)	4.4	4.3	-4.6	-2.3	-10.4	2.3	nt	nt
CCCC(=O)NC(c1ccccc1Cl)c1ccc2cccnc2c1O (stereo not drawn)	82.5*	86.8*	52.4	17.9	98.8*	109.4*	88.8*	53.0*
C/C(=N\NC(=O)COc1ccccc1-c1ccccc1)c1ccccn1	14.7	86.2*	71.1*	83.3*	80.6*	44.7	72.1*	51.0*
CCc1cccc(C)c1NC(=O)C1CCCN1C(=O)NCc1ccccc1 (stereo not drawn)	0.9	9.5	-9.1	1.2	nt	-15.2	nt	nt
COc1ccc(S(=O)(=O)N(CC(=O)NC2CCCCC2)c2ccc(F)cc2)cc1	-1.2	14.5	-4.1	5.8	1.4	-2.3	nt	nt
Cc1onc(-c2ccccc2Cl)c1-c1nc(-c2ccccn2)no1	?	19.4	19.6	0.6	-3.0	10.2	nt	nt
CCc1nnc(NC(=O)CSc2nnc(Cc3ccccc3)n2-c2ccccc2)s1	-2.7	5.3	11.3	-1.1	-4.9	-1.1	nt	nt
COc1ccc(C2=NOC(Cn3nc(C(=O)NCC4CC4)cc3-c3ccccc3)C2)cc1 (stereo not drawn)	12.5	5.2	-3.4	-1.1	-3.5	-6.8	nt	nt
COc1ccc(-c2oc3ccc(N4CCOCC4)cc3c2C#CC2(O)CCCCC2)cc1	13.9	72.8*	21.4	69.2*	nt	13.5	59.5*	53.7*
CC(=O)c1c(C)[nH]c(C(=O)Nc2cccc(S(=O)(=O)N3CCOCC3)c2)c1C	-0.7	58.2*	10.8	8.2	1.8	-5.5	34.0	87.2*
N=c1ccn2c(n1)O[C@H]1[C@@H](CO)[C@H](O)O[C@H]12	nt	69.5*	nt	nt	9.1	56.2	61.2*	43.0*
Cc1ccc2nc(SCC(=O)Nc3ccccc3N3CCOCC3)c(C#N)cc2c1	nt	40.3	-32.4	7.4	22.6	53.3	nt	nt
N#Cc1nc(-c2ccccc2F)oc1N1CCN(C(=O)c2ccco2)CC1	-8.2	-8.6	-1.3	20.9	nt	-2.0	nt	nt
Cc1ccc(-c2nn3c(C)nnc3c3ccccc23)cc1S(=O)(=O)NC(C)(C)CO	13.9	71.3*	-1.4	-10.0	nt	-1.0	52.9*	78.0*
O=C1CC(C(=O)N2CCN(c3ccccc3)CC2)CN1Cc1ccccc1 (stereo not drawn)	nt	7.3	nt	nt	-3.1	17.8	nt	nt
Nc1ccc(N2CCCCCC2)cc1	nt	25.7	nt	nt	69.1	nt	nt	nt
CC(OC(=O)c1ccc2ncsc2c1)C(=O)NC1CCCCC1C (stereo not drawn)	-2.8	21.0	-9.1	-2.8	3.4	0.5	nt	nt
Cc1ccc(NC2=C/C(=N\S(=O)(=O)c3cccs3)c3ccccc3C2=O)c(C)c1	-0.5	84.5*	56.8*	100.4*	114.3*	-6.2	100.0*	51.9*
COc1ccccc1NS(=O)(=O)c1cc(C)ccc1C	0.2	10.1	6.7	15.4	-4.3	-2.8	nt	nt
CC[C@@]1(C(=O)OC)N[C@H](CN(C)C(=O)Nc2ccc(C(F)(F)F)cc2)[C@@H]2C(=O)N(Cc3ccccc3)C(=O)[C@@H]21	nt	84.2*	nt	nt	-6.7	nt	81.4*	32.2
CC1(c2ccccc2)ON(c2ccccc2C(F)(F)F)C1=O (stereo not drawn)	nt	46.3	nt	nt	-7.4	17.0	nt	nt
SMILES	Calb FLC	Mdm2 MdmX PPI	T cruzi inh	SKKanGAS inh	Beta apoptosis	CSC inhib	Mdm2 MdmX conf	FLuc counter
COc1cc(NC(=S)NCc2cccnc2)c(OC)cc1Cl	-1.4	-0.6	6.5	0.0	-2.2	-13.8	nt	nt
O=C(OCc1ccc(Br)cc1)c1cnc(Cl)c(Cl)c1	-5.4	68.6*	17.1	0.5	4.0	nt	48.1*	95.7*
COc1ccccc1NC(=S)N(Cc1ccco1)Cc1cc2cc(C)c(C)cc2[nH]c1=O	3.8	59.4*	-1.8	16.4	8.8	-10.6	54.0*	56.5*
CCOc1ccc(/C=N/Nc2cc(C)nc(N3CCOCC3)n2)cc1	26.2	-5.0	-7.3	-6.6	4.4	2.2	nt	nt
Cn1c(=O)n(C)c2cc(NS(=O)(=O)c3ccccc3)ccc21	-5.6	50.7*	-11.4	-5.7	-8.2	-7.2	19.1	nt
CCc1ccc2nc(SCC(=O)Nc3ccccc3N3CCOCC3)c(C#N)cc2c1	44.1	66.7*	16.3	0.0	14.8	?	60.2*	46.2*
COC(=O)c1c(NC(=O)COC(=O)c2ccc(C)s2)sc2c1CCCCC2	-26.2	52.1*	5.4	-8.4	1.1	20.2	13.3	nt
CCn1c2c(c(=N)c3c1CCC3)CCCC2	-2.3	38.5	-3.2	0.3	12.6	-10.2	nt	nt
O=C(O)c1cccc2c1C(=O)c1ccc(Cl)cc1S2(=O)=O	nt	0.5	nt	nt	1.5	1.1	nt	nt
CC/C(=C(/CC)c1ccc(O)cc1)c1ccc(O)cc1	nt	54.1*	-4.9	-7.7	-11.0	67.7	47.9*	52.6*
CN1CCc2c(n(CC(O)CNCc3ccccc3)c3ccccc23)C1=O (stereo not drawn)	-77.0	16.7	-28.0	-11.9	2.5	5.6	nt	nt
Cc1ccc(C(C(=O)NCc2ccco2)N(C(=O)CNC(=O)c2cccs2)c2ccc(C)cc2C)cc1 (stereo not drawn)	15.6	59.5*	-6.0	8.3	25.2	11.7	3.8	nt
COc1ccc(CC(=O)Nc2ccc(F)c(Cl)c2)cc1S(=O)(=O)N1CCOCC1	nt	-19.2	nt	nt	0.5	-10.8	nt	nt
COc1cccc(F)c1C(C[N+](=O)[O-])c1c(N)n(C)c(=O)n(C)c1=O (stereo not drawn)	101.3*	95.4*	-1.6	-5.1	97.1*	71.3	45.1*	36.3*
CNc1cc(-n2nc(C)cc2-c2ccccc2)ncn1	1.4	14.5	-15.4	0.7	-1.7	-12.0	nt	nt
CC1=C([N+](=O)[O-])C(c2ccccc2)C2=C(N1)c1ccccc1C2=O (stereo not drawn)	0.4	56.5*	12.5	-1.5	15.7	51.5	63.0*	79.1*
Cc1c(Cl)cccc1N/C(SCC(=O)N1CCCCCC1)=C(/C#N)c1nc2ccccc2s1	1.5	90.6*	42.1	11.3	40.4	5.0	65.9*	36.0
